Screening data: PubChem, Broad Institute
PGC1a acetyl inh: PGC1a acetylation modulation, inhibitor mode | 350,000 compounds, 0.17% hits | inhibition, % at 15.6 µM | AID 651687 | U2OS PGC1a acetylation, AlphaScreen anti-acetyl-lysine; with virally co-expressed GCN5 acetyltransferase;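 active means every replicate shows inhibition of at least 40%; inconclusive means mean inhibition at least 40% but some replicate below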
HIV Env fusion: blocks HIV Env-driven cell-cell fusion | inhibition, % at 12.3 µM | AID 651610 | HeLa-JRFL Env/CEM21 cell fusion, luciferase | 360,000 compounds, 1.1% hits;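 active means mean replicate inhibition score of at least 50 and every replicate individually at or above 50; inconclusive means only one of the two criteria met; inactive means mean below 50 and not all replicates reaching 50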
PglD DTNB: PglD (C. jejuni) enzyme inhibition | purified PglD enzyme, DTNB colorimetric CoA detection | 360,000 compounds, 0.098% hits | inhibition, % at 12.5 µM; in the data active means inhibition above about 16%, passing the limit was not always enough; inconclusive means no clear call, values can overlap the other calls
DENV2 CPE: protects cells from dengue virus 2 cytopathic effect; DENV2-infected cells, cytopathic effect rescue, plate reader; CPE inhibition, % at 9.99 µM; 350,000 compounds, 1.7% hits; in the data active means CPE inhibition above about 20%, passing the limit was not always enough; inconclusive means no clear call, values can overlap the other calls; tested in BHK-21 cells
Ecoli rRNA inh: inhibits bacterial ribosomal RNA function over humanized ribosomes | E. coli WT GFP vs humanized-ribosome RFP mutants, fluorescence, 24 h; active compounds read low; DMSO median 0, no signal -100 | GFP signal change (wild-type ribosome), % (test concentration not listed) | 350,000 compounds, 1.6% hits;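 active means significant combined selectivity score with lowered wild-type GFP, culture density cut under 30%, mutant RFP and density less affected; inactive means any of these conditions unmet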
FN deposition inh: fibronectin deposition inhibition; AH1F fibroblasts, Alexa488-fibronectin deposition fluorescence, overnight; inhibition, % at 12.6 µM; 350,000 compounds, 0.086% hits; AID 743247;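 active means mean inhibition across replicates of 30% or more, regardless of how many single replicates reach that level; inconclusive means mean under 30% yet at least half of replicates reach 30%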
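Assay system: AH1F fibroblast monolayer, labelled fibronectin deposition. Amount: 10000 cells per well. Also added: labelled fibronectin 24 nM. Compound: single-point pinned compound. Incubation: cell attachment 1 h, compound and FN exposure overnight. Detection: fluorescence after three HBSS washes, excitation 485 nm, emission 525 nm. Read-out: inhibition of fibronectin deposition signal.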
Large screens that a line does not name were inactive; [ ] = remark or other dose. An excerpt weighted towards active compounds, which were near 3.5% of everything screened.

C=CCn1cccc(C(=O)Nc2ccc(C)c(C)c2)c1=O	Ecoli rRNA inh -30
C[C@H](CO)N1C[C@H](C)[C@H](CN(C)Cc2ccncc2)Oc2cc(C3=CCCC3)ccc2S1(=O)=O	DENV2 CPE 36
CCC(C)N(C(=O)CSc1ncnc2sccc12)C1CCS(=O)(=O)C1 (stereo not drawn)	none (no result: PGC1a acetyl inh, HIV Env fusion)
CCc1ccc(NS(=O)(=O)c2ccc3[nH]cc(C(=O)N(C)Cc4ccco4)c(=O)c3c2)cc1	Ecoli rRNA inh -25 (no result: HIV Env fusion, FN deposition inh)
C[C@@H]1CN([C@@H](C)CO)C(=O)c2cc(NC(=O)c3ccncc3)ccc2O[C@@H]1CN(C)S(=O)(=O)c1cccs1	none (no result: HIV Env fusion)
CC(C)C#Cc1ccc([C@H]2[C@@H](CO)N3CCCCN(S(=O)(=O)Cc4ccccc4)C[C@H]23)cc1	none (no result: HIV Env fusion, FN deposition inh)
Cc1noc(C)c1S(=O)(=O)Nc1ccc2c(c1)CC(=O)N([C@@H](C)CO)C[C@@H](C)[C@H](CN(C)C(=O)Nc1cccc3ccccc13)O2	none
CC(=O)N1[C@H](CO)[C@H](c2ccccc2)[C@H]1CNC(=O)c1ccncc1	DENV2 CPE 21 (no result: HIV Env fusion, PglD DTNB)
CO[C@H]1CN(C)C(=O)c2cc(NC(=O)CC(F)(F)F)ccc2OC[C@H](C)N(C(=O)C2CCCCC2)C[C@H]1C	DENV2 CPE 50 (no result: HIV Env fusion, PglD DTNB)
Cc1ccc2nc3n(c(=O)c2c1)-c1ccc(Cl)cc1C(=O)NC3CC(C)C (stereo not drawn)	DENV2 CPE 77 (no result: PGC1a acetyl inh, PglD DTNB, Ecoli rRNA inh)
Cc1nonc1C(=O)N/N=C/c1ccncc1	none
COc1ccc(/C=N/OCC(=O)Nc2cc(C)on2)cc1OC	none
COC(=O)C[C@H]1C[C@@H]2c3cc(NC(=O)c4ccc5c(c4)OCO5)ccc3O[C@@H]2[C@@H](CO)O1	none
CN(C)CC(=O)N[C@H]1CC[C@H](CCn2cc(C3CCCCC3)nn2)O[C@@H]1CO	none
O=C(C[C@@H]1CC[C@H]2[C@@H](COC[C@H](O)CN2Cc2ccc3c(c2)OCO3)O1)N1CCOCC1	none (no result: HIV Env fusion)
Cc1ccc(COC(=O)c2cc(S(=O)(=O)N3CCCCC3)ccc2N2CCOCC2)cc1	HIV Env fusion 76.1 (no result: PGC1a acetyl inh, PglD DTNB)
COc1cccc(NC(=O)CN(C)CC(=O)Nc2ccc(Br)cc2)c1	Ecoli rRNA inh -34 (no result: PGC1a acetyl inh, PglD DTNB, FN deposition inh)
CCCCCC(O)(c1ccc(OCC)cc1)C(CN1CCOCC1)c1ccccc1 (stereo not drawn)	HIV Env fusion 59
Cc1cccc(C)c1NC(=O)CN(C)CC(=O)Nc1ccccc1Oc1ccccc1	none (no result: PglD DTNB)
COC(=O)c1c(NC(=O)C(Cl)Cl)sc2c1C(C(=O)OC)CC2 (stereo not drawn)	DENV2 CPE 122 (no result: PGC1a acetyl inh, PglD DTNB)
C[C@H]1CCCCO[C@H](CN(C)Cc2ccc(C(F)(F)F)cc2)[C@@H](C)CN([C@@H](C)CO)C(=O)c2cc(NC(=O)NC3CCCCC3)ccc2O1	HIV Env fusion 66[16.7 µM] (no result: FN deposition inh)
Cc1ccc(C2(c3noc(CN(C)Cc4ccccn4)n3)CCCC2)cc1	DENV2 CPE inconclusive (no result: PGC1a acetyl inh, FN deposition inh)
CCOC(=O)c1c(NC(=O)Cc2cccs2)sc(C(=O)NC2CCCC2)c1C	none (no result: DENV2 CPE, Ecoli rRNA inh)
CC1Cc2ccccc2N1S(=O)(=O)c1cccc(C(=O)N2CC(=O)Nc3ccccc32)c1 (stereo not drawn)	Ecoli rRNA inh -37 (no result: DENV2 CPE)
C[C@H]1CN([C@@H](C)CO)C(=O)c2c(c3ccccc3n2C)-c2ccccc2CO[C@H]1CN(C)C(=O)Nc1ccnc(N2CCOCC2)c1	none (no result: PGC1a acetyl inh, HIV Env fusion, PglD DTNB)
O=C(c1ccc(Cl)cc1)C(CN1CCCC1)c1ccccc1 (stereo not drawn)	FN deposition inh 53 (no result: PGC1a acetyl inh)
O=C(Nc1ccc(Cl)c(Cl)c1)Nn1cnnc1	Ecoli rRNA inh -22
CC(C)C[C@@]12C(=O)N(c3cccc(Br)c3)C(=O)N1[C@H](c1ccc(Cl)cc1)[C@@H]1C(=O)N(C3CCCCC3)C(=O)[C@@H]12	HIV Env fusion 70.3 (no result: PGC1a acetyl inh)
CO[C@H]1CN(C)C(=O)c2cc(NC(C)=O)ccc2OC[C@@H](C)N(Cc2cccc(F)c2)C[C@@H]1C	none
C[C@H]1CN(C)C(=O)Cc2cc(N)ccc2O[C@@H]1CN(C)S(C)(=O)=O	none (no result: PGC1a acetyl inh, HIV Env fusion, PglD DTNB, DENV2 CPE)
OCCCNc1cc(-c2ccnc(Nc3cccc(Cl)c3)n2)ccn1	Ecoli rRNA inh -20 (no result: PGC1a acetyl inh)
O=C(Nc1nnc(-c2ccncc2)o1)c1ccccc1	Ecoli rRNA inh -35 (no result: PGC1a acetyl inh, PglD DTNB, FN deposition inh)
CCOC(=O)C1=C(c2ccccc2)NC(=O)NC1c1ccc(O)c(OCC)c1 (stereo not drawn)	none
CCCC(=O)Nc1ccc2c(c1)C(=O)N(C)C[C@@H](OC)[C@@H](C)CN(CCC(F)(F)F)[C@H](C)CO2	none
Cc1noc(C)c1S(=O)(=O)Nc1ccc2c(c1)C(=O)N([C@@H](C)CO)C[C@H](C)[C@@H](CN(C)Cc1ccc(C(=O)O)cc1)OCCCC[C@H](C)O2	DENV2 CPE 34
Cc1noc(C)c1NC(=O)N(C)C[C@H]1Oc2c(NC(=O)Nc3ccc4c(c3)OCO4)cccc2C(=O)N([C@H](C)CO)C[C@H]1C	DENV2 CPE 24 (no result: HIV Env fusion, FN deposition inh)
Cc1noc(C)c1NC(=O)N(C)C[C@@H]1OCCCC[C@H](C)Oc2ccc(NC(=O)NC3CCCCC3)cc2C(=O)N([C@@H](C)CO)C[C@@H]1C	DENV2 CPE 23
Cc1ccccc1S(=O)(=O)N1CCCCN2[C@H](CO)[C@H](c3ccc(-c4cncnc4)cc3)[C@@H]2C1	DENV2 CPE 36 (no result: HIV Env fusion, FN deposition inh)
CN1CCN(C(=O)[C@H]2[C@H](CO)[C@H]3Cn4c(ccc(-c5cccnc5)c4=O)[C@H]3N2CC2CC2)CC1	none (no result: PGC1a acetyl inh, HIV Env fusion, FN deposition inh)
O=C(C[C@@H]1C=C[C@@H](NS(=O)(=O)c2ccccc2)[C@H](CO)O1)NCCN1CCCCC1	none
C[C@@H]1CN([C@@H](C)CO)C(=O)c2c(c3ccccc3n2C)-c2ccccc2CO[C@@H]1CN(C)C(=O)[C@H]1CCCN1C	none
O=C(C[C@H]1CC[C@@H]2[C@H](COC[C@@H](O)CN2C(=O)C2CC2)O1)NCc1ccncc1	none (no result: HIV Env fusion)
CC(C)CC#Cc1cnc2c(c1)C(=O)N([C@H](C)CO)C[C@@H](C)[C@@H](CN(C)Cc1ccccn1)O2	none
O=C(O)Cn1c(SC2CCCCC2)nc2ccccc21	none (no result: HIV Env fusion, DENV2 CPE, Ecoli rRNA inh, FN deposition inh)
